The target in assay [1] is T1, Gβ1γ2 (Homo sapiens, UniProt P62873). The assay is described as follows: Surface plasmon resonance direct binding to immobilized biotinylated Gβ1γ2. On the technique in general: Surface plasmon resonance follows binding to a sensor surface in real time, without labels.
The target in assay [2] is Gβγ (Homo sapiens, UniProt P62873). The assay is described as follows: SPR direct binding to Gβγ with surface regeneration protocol. The note with it: for Kd: Kd (μM), surface regeneration protocol, average of N experiments; for koff: read-out: koff (×10^−4s^−1). Put shortly: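 Gβ1γ2, biotinylated at the Gβ N-terminus, was captured on neutravidin amine-coupled to the sensor (2000–10000 µRIU), then blocked with 1 mM biotin. The run used 50 mM HEPES pH 7.6, 1 mM EDTA, 100 mM NaCl, 0.1% C12E10, 1 mM DTT and 1.2% DMSO at 25°C. Dilutions were injected 7 min at 50 µL/min with 10 min dissociation. Regeneration was 3×30 s MgCl2/urea/guanidine-HCl. Data were reference/blank/DMSO-corrected, fitted by a regeneration kinetic model and averaged.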

Assay [3] addresses Gβ1His6γ2C68S (Homo sapiens, UniProt P62873). The assay is described as follows: Non-covalent nano ESI QToF mass spectrometry of Gβγ-gallein complexes. The assay is classed as binding. The following applies: collision energies that maintain some non-covalent Gβ-Gγ interactions. Put shortly:
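Test compound (100 µM) mixed with 5 µM Gβ1His6γ2C68S in 20 mM ammonium acetate, pH 7.0, for 30 min at room temperature. Intact non-covalent complexes were analysed by nano-ESI QToF MS under mild ionisation at low and high collision cell voltage. The C68S mutation blocks Gγ2 lipidation, so no detergent was used.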

Assay [4] deals with T1, Gβ1γ2. The assay is described as follows: [3H]-gallein binding to Gβγ, spin desalting column separation. The note with it: 100 μM gallein or greater; 1 μM Gβγ.
Where [5] appears, read: Kd (μM), kinetic titration, average of N experiments.

Where two headings read alike, the source gives them in different places. Where only a bound is given, the exact number is not on record here.

As to `O=C(O)C1CCCCC1c1c2ccc(=O)c(O)c-2oc2c(O)c(O)ccc12` (stereo not shown) [M119, 2-(3,4,5-trihydroxy-6-oxoxanthen-9-yl)cyclohexane-1-carboxylic acid], the Kd in assay [1] (Kd (M), Equilibrium titration) is 4.6e-07 M; in assay [1] (Kd (M), Kinetic titration), 1.2e-07 M; in assay [1] (average Kd) it was 2.76e-07 ± 7e-08 M. For the same molecule, the “Ka (association constant)” value in assay [1] (equilibrium analysis, Rmax(obs) fit to 1:1 Langmuir isotherm, single data set) turned out to be 2.16e+06 M⁻¹. The koff was determined as 0.00012 s⁻¹ in assay [1] (read-out: koff (s^−1), Kinetic titration) and 0.0002 ± 8e-05 s⁻¹ in assay [1] (read-out: koff (×10^−4s^−1)). Also, the kon is 830 ± 200 M⁻¹ s⁻¹ in assay [1] (read-out: kon (M^−1s^−1)) and 1027 ± 8 M⁻¹ s⁻¹ in assay [1] (read-out: kon (M^−1s^−1), Kinetic titration).
For “SIGK(L9A): Control peptide, non-binding in the ELISA experiments (SIGKAFKIAGYPDYD) [reference compound]”, the “SPR response associated with binding to Gβγ” value in assay [1] (control peptide, data not shown) is “did not elicit a response”.
On to `Nc1cccc(Nc2cc(S(=O)(=O)O)c(N)c3c2C(=O)c2ccccc2C3=O)c1` [compound 372, 1-amino-4-(3-aminoanilino)-9,10-dioxoanthracene-2-sulfonic acid], for which the results for the Kd in assay [2] and in assay [1] (setting [5]) were 2.7 ± 0.45 µM and 2e-06 ± 3e-07 M, respectively. Also, the koff is 0.00082 ± 0.00051 s⁻¹ in assay [2] and 0.00086 ± 0.00024 s⁻¹ in assay [1] (read-out: koff (×10^−4s^−1)). Further, the kon is 267 ± 137 M⁻¹ s⁻¹ in assay [2] (read-out: kon (M^−1s^−1)) and 390 ± 93 M⁻¹ s⁻¹ in assay [1] (read-out: kon (M^−1s^−1)). The “concentration above which non-specific/multiple binding sites were observed” value in assay [1] (kinetic titration) was over 20 µM. Also, the “koff slower than that of M201” value in assay [1] (kinetic titration) turned out to be 10 fold.
For the molecule `O=C1OC2(c3ccccc31)c1ccc(O)c(O)c1Oc1c2ccc(O)c1O` [Gallein, 3′, 4′, 5′, 6′-tetrahydroxyspiro[2-benzofuran-3, 9′-xanthene]-1-one], the kon in assay [2] is 981 M⁻¹ s⁻¹; in assay [2] (read-out: kon (M^−1s^−1)), 926 ± 55 M⁻¹ s⁻¹; in assay [1] (read-out: kon (M^−1s^−1)), 870 ± 112 M⁻¹ s⁻¹. Further, the Kd in assay [2] came out at 0.35 ± 0.03 µM; in assay [1] (setting [5]) it was 4.07e-07 ± 2.4e-07 M. For the same molecule, the koff in assay [2] was found to be 0.00032 ± 2.7e-05 s⁻¹; in assay [1] (read-out: koff (×10^−4s^−1)), 0.00035 ± 4.5e-05 s⁻¹. Further, the “reversal of binding at higher collision energy” value in assay [3] is “fully reversed”. For the same molecule, in assay [1] (kinetic titration), the “concentration above which non-specific/multiple binding sites were observed” value is recorded as “above 30 μM”. For the same molecule, the “koff slower than that of M201” value in assay [1] (kinetic titration) was determined as 10 fold. The maximum binding stoichiometry in assay [4] is 1.6 moles of gallein to 1 mole of Gβγ.

The Kd is the equilibrium constant for the complex coming apart. Read a high Kd as a looser complex.
